Assay outcomes: PubChem BioAssay, several laboratories
This is a sample that favours compounds with a hit; in the whole collection about 1.9% have one here.
MT1-MMP act inh: MT1-MMP (human) activation inhibition; P50281; HT1080 RFP-PRO-GFP cells, GFP/RFP ratio fluorescence, overnight; percent of plate control window, DMSO zero; GFP/RFP ratio change, % at 20 µM; 360,000 tested, 0.061% active; AID 651647;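 active = GFP/RFP ratio change of at least 30% with cell ATP level not reduced by more than half and red fluorescence within 50% of control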
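Assay system – RFP-PRO-GFP reporter HT1080 cells · Compound dosing – single dose of 20 µM compound, 1% DMSO final · Incubation – overnight compound exposure at 37 °C · Measure – GFP/RFP fluorescence ratio · Benchmarks – DMSO wells and RFP-L50D-GFP cells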
SKN-1 block: C. elegans SKN-1 inhibition. C. elegans VP596 Pgst-4::GFP/RFP ratio, acrylamide-induced, 24 h. inhibition, % at 21.8 µM. 360,000 tested, 0.49% active;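 active = interference check ratio from 0.5 to 1.5 plus GFP to RFP signal ratio inhibition reaching or exceeding a fixed threshold, cut at about 30% in these data, passing the limit was not always enough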
NR2E3 ag-1: agonists of human nuclear receptor NR2E3. 320,000 tested, 0.12% active. GST-NR2E3/biotin-RetCOR TR-FRET, 1536-well. AID 2300. inhibition of corepressor binding, % at 4.78 µM. Q9Y5X4;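 active = percent inhibition above the cutoff of mean plus 3 SD of all tested compounds, set per screening campaign, cut at about 20% in these data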;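 also: 0% = DMSO wells and 100% = biotin wells as full block of FRET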
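Material: NR2E3–RetCOR corepressor complex / Incubation: Compound–protein incubation for 5 h at 4 °C / Dosing: compound at 4.8 µM, single dose / Detection: time-resolved FRET / Benchmarks: high control biotin, low control 0.6% DMSO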
PG9 Ab binder: small molecules binding HIV-1 gp120 antibody PG9; inhibition, % at 6.7 µM; 360,000 tested, 0.43% active; TR-FRET gp120-PG9 antibody binding; in the data active = inhibition above about 8.5%
NR1D1 modulator: Rev-erb alpha (human) modulation; P20393; Rev-erbα–FITC-DNA binding, fluorescence polarization, 90 min; activity, % at 10 µM; 370,000 tested, 0.79% active;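 active = activity above about 14%, limit read from the data; passing the limit was not always enough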;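 also: 0% = DMSO wells with 35 nM protein and 100% = DMSO wells with 750 nM protein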
Target sequence (P20393 whole entry, looked up): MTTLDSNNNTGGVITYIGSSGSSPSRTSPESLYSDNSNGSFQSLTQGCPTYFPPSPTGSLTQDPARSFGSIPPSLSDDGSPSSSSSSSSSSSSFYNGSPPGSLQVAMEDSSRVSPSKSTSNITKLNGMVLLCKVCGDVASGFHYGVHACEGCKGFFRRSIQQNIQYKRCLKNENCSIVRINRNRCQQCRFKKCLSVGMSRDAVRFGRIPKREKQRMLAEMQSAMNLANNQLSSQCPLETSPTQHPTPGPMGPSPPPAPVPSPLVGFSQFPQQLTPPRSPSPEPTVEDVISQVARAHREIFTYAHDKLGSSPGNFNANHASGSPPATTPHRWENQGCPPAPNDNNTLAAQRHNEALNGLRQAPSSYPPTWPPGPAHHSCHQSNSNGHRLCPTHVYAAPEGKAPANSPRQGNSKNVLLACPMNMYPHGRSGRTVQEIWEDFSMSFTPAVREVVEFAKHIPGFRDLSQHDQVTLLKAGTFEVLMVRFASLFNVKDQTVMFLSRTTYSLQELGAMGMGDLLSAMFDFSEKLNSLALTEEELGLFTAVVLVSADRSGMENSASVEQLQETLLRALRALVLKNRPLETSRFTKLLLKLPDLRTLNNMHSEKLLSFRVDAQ
NR2E3 ag-2: activates human NR2E3 receptor; Q9Y5X4; CHO-S Gal4-NCOR/VP16-NR2E3 two-hybrid, luciferase; inhibition of corepressor binding, % at 3.98 µM; 360,000 tested, 0.35% active; AID 602229;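 active = inhibition above the mean of all tested compounds plus 3 SD, cut at about 70% in these data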;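 also: 0% = DMSO with NR2E3 transfected cells and 100% = cells lacking NR2E3 construct; higher means lower luciferase signal from less NR2E3 corepressor binding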
PG9 binder conf: confirmation of small molecules binding HIV-1 gp120 antibody PG9; shares compounds with PG9 Ab binder; inhibition, % at 6.7 µM; TR-FRET PG9 antibody binding, biochemical; AID 651571; 1,500 tested, 90% active; in the data active = inhibition above about 9%
PGV04 Ab binding: PGV04 control antibody binding, counter-screen; inhibition, % at 6.7 µM; AID 651604; 1,500 tested, 95% active; shares compounds with PG9 Ab binder; TR-FRET PGV04 antibody-gp120 binding, biochemical; in the data active = inhibition above about 9.5%
* hit, by the source's call; x = no result given.

SMILES	MT1-MMP act inh	SKN-1 block	NR2E3 ag-1	PG9 Ab binder	NR1D1 modulator	NR2E3 ag-2	PG9 binder conf	PGV04 Ab binding
N#Cc1c(SC(C(=O)O)c2ccccc2)nc2c(c1-c1cccs1)CCCC2 (stereo unspecified)	-4	-6	16	20*	-8	-25	32*	44*
COC(=O)C1=C(C)N(Cc2ccc(Br)cc2)C(=S)NC1c1ccc(OC)cc1 (stereo unspecified)	x	x	x	1	3	x	x	x
COCCn1c(SCC(=O)Nc2cc(C)on2)nc2ccccc2c1=O	2	-3	2	-1	2	-5	x	x
CCn1c(=S)[nH]c2scc(-c3cccs3)c2c1=O	1	-7	x	11*	-6	-6	6	11*
CCCn1nc(NC(=O)CC(C)C)c2cc3cccc(C)c3nc21	1	2	2	3	20	15	x	x
CCOC(=O)N1CCN(C(=O)CCCCCn2c(=S)[nH]c3cc4c(cc3c2=O)OCO4)CC1	-2	9	4	8.7*	1	-28	3	16*
CCOC(=O)[C@@]12CCCC3=C1N(CCC3)C(=O)[C@H]2CC(=O)N1CCOCC1	x	x	x	x	-6	x	x	x
Cc1ccc(S(=O)(=O)NC(=O)ON=Cc2ccc3c(c2)OCO3)cc1	x	x	x	-1	-2	x	x	x
COc1cccc(C2C(C(=O)c3cc4ccccc4o3)=C(O)C(=O)N2CCN2CCOCC2)c1 (stereo unspecified)	0	-4	12	15*	-2	-12	31*	54*
CN(C(=O)c1sc2nc(N3CCOCC3)c3c(c2c1N)CCCC3)c1ccccc1	-5	-11	7	2	0	-2	x	x
Cc1ccc([C@H]2C[C@]34CN(Cc5ccccc5)S(=O)(=O)[C@H]3C[C@H]2O4)cc1	x	x	x	0	-7	x	x	x
Fc1ccc(-c2nnc(-c3ccc(Cl)cc3)o2)cc1	26	26	3	-3	-4	-42	x	x
Cc1[nH]nc2c1C(c1ccsc1C)C(C#N)=C(N)O2 (stereo unspecified)	-8	13	1	2	-3	11	x	x
CCN(CC)C(=O)C1CCCN(C(=O)c2cc(COc3ccc4ncccc4c3)on2)C1 (stereo unspecified)	-2	2	0	-2	-6	37	x	x
CC(C)(C)NCC(O)CSc1nc(-c2ccc(C(N)=O)s2)cs1 (stereo unspecified)	x	x	x	x	9	x	x	x
O=C1CC(N2CCOCC2)=NC(=O)N1c1ccc(Br)cc1	x	x	x	x	2	x	x	x
Cc1ccc(C)c(NC(=O)C2CCCN(S(=O)(=O)c3ccc4[nH]c(=O)ccc4c3)C2)c1 (stereo unspecified)	5	2	0	16*	10	-1	13*	21*
CCC(C)(C)NC(=S)Nc1ccc(-c2nc3ccc(C)cc3s2)cc1	2	6	3	11*	-5	-139	10*	24*
O=C(O)Cn1c2c(c3ccccc31)CSc1ccc(Cl)cc1-2	2	2	8	17*	9	-29	10*	14*
COc1cccc(C(=O)Nc2cc(C(=O)NCc3ccc(C)cc3)ccc2N2CCC3(CC2)CC(c2ccccc2)=NO3)c1	1	-4	7	11*	2	-55	4	6
CC1=C(c2ccccc2)C(=O)C(C)(C)CC1=O	x	x	x	0	-1	x	x	x
CCNC(=O)N1CCN(c2ccc(N3CCN(Cc4ccccc4)[C@H](C)C3)c(C)c2)[C@H](C)C1	x	x	x	-2	0	x	x	x
COC(=O)c1cc2c(c3c4cc(OC)ccc4n(S(=O)(=O)c4ccc(OC)cc4)c13)C(=O)N(Cc1ccccc1)C2	x	x	x	-1	8	x	x	x
O=C1NC[C@H](CCCCN2CCN(CCc3ccccc3)C(=O)C2=O)N(CCc2ccccc2)C1=O	2	5	x	-2	5	-4	x	x
COc1cccc2cc(C(=O)Nc3cccnc3N3CCOCC3)c(=O)oc12	13	4	-3	9.7*	-5	25	4	7
SMILES	MT1-MMP act inh	SKN-1 block	NR2E3 ag-1	PG9 Ab binder	NR1D1 modulator	NR2E3 ag-2	PG9 binder conf	PGV04 Ab binding
COc1ccc2[nH]c(=O)c(COC(=O)c3cccs3)cc2c1	-1	2	-2	33*	3	-18	16*	26*
CCN(CC)CCCN1C(=O)C(=O)/C(=C(/O)c2ccc(Cl)cc2)C1c1ccccn1 (stereo unspecified)	-4	6	1	9.0*	-4	4	13*	16*
CCOc1ccc(Nc2nc3c(C)cccc3cc2C#N)cc1	0	11	2	12*	10	-2	15*	26*
O=C(Nc1nc(-c2ccc(S(=O)(=O)N3CCCCCC3)cc2)cs1)c1cccs1	x	1	-1	0	9	-4	x	x
CCCCCCn1c(=O)c(-c2ccccc2)c(O)c2ccccc21	-2	-12	-1	3	-4	0	x	x
CO/N=C/C=C1/N(C)c2ccccc2C1(C)C	0	7	0	-1	2	-11	x	x
CCN1C(=C(C#N)C#N)C=Cc2cc(C)ccc21	3	5	6	23*	-3	-1	20*	31*
O=C(Nc1nc2c(Br)cc(Br)cc2c(=O)s1)c1ccco1	-7	2	0	30*	1	19	58*	63*
CCCN1C(=O)C2(C(C(=O)c3ccc(C)o3)=C(O)C(=O)N2CCCOC)c2ccccc21 (stereo unspecified)	1	-7	6	9.2*	0	12	18*	22*
N#Cc1c(-c2ccccc2)nc(SCC(=O)NC2CCCCC2)[nH]c1=O	0	5	5	8	0	4	x	x
COc1cccc(-c2nnc(NC(=O)Cc3cccs3)s2)c1	1	11	-12	13*	16	-13	18*	39*
CCCOc1ccc(C2C(C(=O)c3ccc(C)o3)=C(O)C(=O)N2Cc2ccco2)cc1 (stereo unspecified)	-1	7	13	14*	-1	-4	16*	21*
Cc1sc(NC(=S)NC(=O)C2CCCCC2)c(C(N)=O)c1C	-2	4	-2	32*	7	-24	24*	31*
CCOC(=O)CC1(O)CSc2nc(N)cc(=O)n21 (stereo unspecified)	x	x	x	-2	-3	x	x	x
C=CCn1c(SCC(=O)Nc2ccc(-c3nc4ccc(C)cc4s3)cc2)nnc1-c1ccccc1	-12	16	-308	9.6*	20	-165	13*	27*
